Active and inactive are the calls of the source.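 The calls were made as follows, unless noted: active = viability at or below 10% of carrier control in both of two separate runs; inconclusive = viability at or below 10% in only one of the two runs; inactive = the rest.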
Legend:
[1] = Her2 expression decrease, cell viability multiplex – SKBR3 breast tumor cells, AlphaScreen, ATP viability, primary screen (AID 461;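 active = Her2 level under about 52% in both replicate screens, with viability over 70% of control, limit read from the data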;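 as to Her2 level: lower value means less Her2 protein in the cells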;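 as to viability: percent of carrier control wells set as 100% viability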); details: SKBR3 Her2 protein level, 18-24 h, measured here: SKBR3 viability, ATP luminescence, at 10 µM
[2] = biological target: Receptor tyrosine-protein kinase erbB-2 (Homo sapiens) (UniProt P04626); test: as above; details: 18-24 h, at 10 µM, stronger effect = lower value
Chain of Receptor tyrosine-protein kinase erbB-2 (Homo sapiens) (P04626 whole entry, looked up): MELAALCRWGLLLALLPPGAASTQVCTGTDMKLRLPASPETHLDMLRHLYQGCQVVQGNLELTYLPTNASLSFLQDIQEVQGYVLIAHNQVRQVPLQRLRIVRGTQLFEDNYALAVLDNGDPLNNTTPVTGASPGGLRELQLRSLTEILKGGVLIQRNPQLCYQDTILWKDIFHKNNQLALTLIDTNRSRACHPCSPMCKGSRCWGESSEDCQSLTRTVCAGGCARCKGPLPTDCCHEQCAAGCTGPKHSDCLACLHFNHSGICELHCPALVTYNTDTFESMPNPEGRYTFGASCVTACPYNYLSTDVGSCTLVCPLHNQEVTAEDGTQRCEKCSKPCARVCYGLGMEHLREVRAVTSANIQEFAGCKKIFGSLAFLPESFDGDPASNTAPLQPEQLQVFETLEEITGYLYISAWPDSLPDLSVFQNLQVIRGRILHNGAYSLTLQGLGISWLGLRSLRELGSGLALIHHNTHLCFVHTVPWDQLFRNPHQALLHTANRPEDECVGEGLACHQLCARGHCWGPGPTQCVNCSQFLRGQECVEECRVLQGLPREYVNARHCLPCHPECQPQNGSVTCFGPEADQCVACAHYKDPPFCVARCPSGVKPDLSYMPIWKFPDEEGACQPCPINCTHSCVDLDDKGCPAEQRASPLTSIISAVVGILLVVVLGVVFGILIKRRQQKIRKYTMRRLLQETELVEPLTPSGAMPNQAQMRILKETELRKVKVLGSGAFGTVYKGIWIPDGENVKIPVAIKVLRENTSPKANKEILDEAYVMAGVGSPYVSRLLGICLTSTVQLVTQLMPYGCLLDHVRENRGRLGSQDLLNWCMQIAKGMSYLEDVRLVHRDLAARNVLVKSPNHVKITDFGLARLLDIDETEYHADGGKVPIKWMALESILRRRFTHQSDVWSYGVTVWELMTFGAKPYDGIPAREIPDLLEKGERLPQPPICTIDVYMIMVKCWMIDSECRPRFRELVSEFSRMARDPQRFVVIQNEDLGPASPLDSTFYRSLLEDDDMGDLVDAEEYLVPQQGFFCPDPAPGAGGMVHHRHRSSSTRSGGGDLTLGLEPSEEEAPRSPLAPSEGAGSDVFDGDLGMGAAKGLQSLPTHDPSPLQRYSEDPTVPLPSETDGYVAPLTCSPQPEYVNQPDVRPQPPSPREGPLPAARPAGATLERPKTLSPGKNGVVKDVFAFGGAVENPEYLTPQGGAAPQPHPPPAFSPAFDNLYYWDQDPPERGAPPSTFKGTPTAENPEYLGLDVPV

[3] = reduced viability of SK-BR-3 breast cancer cells – cell-based, 24 h, human, pilot screen (AID 572); details: SK-BR-3 viability, CellTiter-Glo luminescence, at 10 µM, stronger effect = lower value;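 also: compound exposure lasted between 18 and 24 h rather than exactly 24 h; 100% = carrier-treated control wells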
[4] = HUVEC growth inhibition – cell-based, human, primary screen (AID 575;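 active = viability at or below 30% in both replicate assays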;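 also: 100% = median of untreated cell wells with 0.1% DMSO on each plate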); details: HUVEC proliferation, CellTiter-Glo luminescence, 72 h; at 10 µM; stronger effect = lower value
In short: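 Assay system: primary human umbilical vein endothelial cells / Buffer or medium: endothelial basal medium with 2% FBS plus growth supplements / Compound dosing: one dose, 10 µM final, 0.1% DMSO / Timing: 72 h treatment at 37 °C / Signal: CTG luminescence / Benchmarks: 32 DMSO-only cell-control wells (high), 32 MePR drug-control wells (low) per plate / Plate: collagen-coated 384-well format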

[5] = H69AR cell proliferation blockers – human, duplicate replicates, primary screen (AID 580;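 active = viability at or under a set limit in both replicates, limit being median viability minus 3 SD, cut at about 48% in these data, passing the limit was not always enough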;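 also: 100% = mean luminescence of untreated wells and 0% = no signal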); details: H69AR lung tumor cells viability, ATP luminescence, 72 h; at 10 µM; stronger effect = lower value
[6] = MRP1 drug-resistance reversers in H69AR cells – cell-based, doxorubicin co-treatment, pilot screen (AID 601;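 active = viability loss from added drug above about 55%, and viability with drug at most 40%, in both replicates, limit read from the data, passing the limit was not always enough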); details: CellTiter-Glo, 72 h, at 10 µM; for differential viability (reversal): stronger effect = higher value
[7] = yeast transport mutant growth inhibition pilot in 384-well plates, post-Golgi transport modulator project (AID 636; in the data active = inhibition above about 31%); details: absorbance 615 nm, about 18 h, stronger effect = higher value
[8] = growth suppression of yeast trafficking mutant, preliminary HTS, modulators of trafficking downstream of Golgi apparatus project, 1536-format plate, OD 615 nm (AID 637; in the data active = inhibition above about 30%); details: yeast transport mutant growth, absorbance 615 nm, 18 h; stronger effect = higher value
[9] = H69AR cells + 2 uM doxorubicin, measured here: viability with 2 uM doxorubicin, stronger effect = lower value
[10] = H69AR cells, compound alone cytotoxicity

Row | Structure (SMILES) | viability [1] [%] | Her2 level [2] | viability [3] | viability [4] | viability [5] | differential viability (reversal) ([6]; H69AR cells + 2 uM doxorubicin) | viability [6, 9] [%] | viability [6, 10] [%] | inhibition [7] | inhibition [8]
1 | COc1cc(-c2nnc(SCC(=O)c3cc(C)n(CC4CCCO4)c3C)o2)cc(OC)c1OC (stereo not given) | 104 | 66.5% (inactive) | 104% (inactive) | 76.4% (inactive) | 77.5% (inactive) | -2% (inactive) | 79.5 | 77.5 | -5.95% (inactive) | -4.83% (inactive)
2 | COc1ccc(Cl)cc1NC(=O)c1oc(C)nc1C | 91 | 71.5% (inactive) | 91% (inactive) | 91% (inactive) | 90.1% (inactive) | -2.13% (inactive) | 92.3 | 90.1 | -5.95% (inactive) | 6.5% (inactive)
3 | Cc1nc(SCc2ccc(Br)cc2)[nH]c(=O)c1C | 83.5 | 85.5% (inactive) | 83.5% (inactive) | 60.7% (inactive) | 92.1% (inactive) | 9.71% (inactive) | 82.4 | 92.1 | -5.14% (inactive) | 0.82% (inactive)
4 | CC(C)OC(=O)C(CC(=O)O)NCc1ccccc1 (stereo not given) | 98 | 91.5% (inactive) | 98% (inactive) | 97.5% (inactive) | 91.6% (inactive) | 3.69% (inactive) | 88 | 91.6 | -2.63% (inactive) | -1.29% (inactive)
5 | Cc1ccc(NC2=NC(c3ccccc3)n3c(nc(C)cc3=O)N2)cc1 (stereo not given) | 86.5 | 82% (inactive) | 86.5% (inactive) | 93.5% (inactive) | 88.5% (inactive) | 11.3% (inactive) | 77.2 | 88.5 | -2.11% (inactive) | 2.55% (inactive)
6 | COc1cccc(-c2csc3nnc(SCC(=O)c4ccc(NC(C)=O)cc4)n23)c1 | 108 | 106% (inactive) | 108% (inactive) | 92% (inactive) | 90% (inactive) | -9.79% (inactive) | 99.8 | 90 | -4.42% (inactive) | -0.66% (inactive)
7 | O=C(CSc1nnc(Cn2nnc(-c3ccccc3)n2)n1-c1ccccc1)Nc1ccc(F)cc1 | 91 | 82% (inactive) | 91% (inactive) | 64.1% (inactive) | 75.7% (inactive) | 3.96% (inactive) | 71.8 | 75.7 | -1.45% (inactive) | 13.4% (inactive)
8 | CC(=O)c1ccc(NC2OC(C)C(O)C(O)C2O)cc1 (stereo not given) | 121 | 112% (inactive) | 121% (inactive) | 100% (inactive) | 91.3% (inactive) | 1.54% (inactive) | 89.8 | 91.3 | 2.24% (inactive) | -6.67% (inactive)
9 | Cc1occc1-c1nnc(SCC(=O)N2CCc3ccccc32)o1 | 98.5 | 82.5% (inactive) | 98.5% (inactive) | 85.8% (inactive) | 3.12% (active) | 0.62% (inactive) | 2.5 | 3.12 | -3.01% (inactive) | -3.02% (inactive)
10 | Fc1cccc2sc(N3CCOCC3)nc12 | 93.5 | 80.5% (inactive) | 93.5% (inactive) | 83.9% (inactive) | 96.8% (inactive) | 15.4% (inactive) | 81.4 | 96.8 | -4.87% (inactive) | 5.17% (inactive)
11 | CCc1ccccc1N=C1SCC(=O)N1C | 96.5 | 102% (inactive) | 96.5% (inactive) | 87.9% (inactive) | 97% (inactive) | 10.1% (inactive) | 86.8 | 97 | -6.67% (inactive) | -4.26% (inactive)
12 | CCOC(=O)Cn1nnnc1C(C(C)C)N(Cc1cc2c(C)cc(C)cc2[nH]c1=O)C1CCCC1 (stereo not given) | 98 | 102% (inactive) | 98% (inactive) | 58.6% (inactive) | 88.5% (inactive) | -1.4% (inactive) | 89.9 | 88.5 | -5.41% (inactive) | 16.6% (inactive)
13 | CC1CCCCC1NC(=O)C1CCN(C(=O)NC2CCCCC2)CC1 (stereo not given) | 94.5 | 108% (inactive) | 94.5% (inactive) | 90.8% (inactive) | 102% (inactive) | 6.41% (inactive) | 95.3 | 102 | -0.78% (inactive) | 0.17% (inactive)
14 | O=C(CN1C(=O)CSC1=O)N1CCc2ccccc2C1 | 100 | 98% (inactive) | 100% (inactive) | 73.4% (inactive) | 89.6% (inactive) | 0.255% (inactive) | 89.3 | 89.6 | -2.34% (inactive) | -3.5% (inactive)
15 | CC1N=C2c3ccccc3N=C(SCc3cc(=O)n4cc(Cl)ccc4n3)N2C1=O (stereo not given) | 78.5 | 92.5% (inactive) | 78.5% (inactive) | 79.4% (inactive) | 76.1% (inactive) | -9.46% (inactive) | 85.6 | 76.1 | -4.87% (inactive) | -0.48% (inactive)

Reference: PubChem BioAssay
